Where “and” joins values, the source holds several entries; their conditions need not be identical. Equal entries are not always repeated. Calls of active or inactive are those of the source.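 Rule for the calls: active = signal drop with fitted AC50 no more than twice the top valid dose in every repeat run; inconclusive = mixed run calls, flat 30 to 70% drop, or poor fit; inactive = the rest.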
System: SK-MEL-5 viability, CellTiter-Glo ATP luminescence, 24 h
Assay: ATP-based viability of SK-MEL-5 melanoma cells – cell-based, CellTiter-Glo luminescence, dry powder, set 4, orthogonal assay for MITF inhibitor project, dose response (AID 624366)
Outline: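 Test system – SK-MEL-5 melanoma cells, parental line of primary-screen reporter line · Buffer or medium – phenol red-free growth medium · Dosing – multiple compound doses delivered by pin transfer · Times – 24 h treatment at 37 °C, 5 min RT read · Detection – CellTiter-Glo luminescence measuring cellular ATP · Evaluation – viability via ATP level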

| SMILES | AC50 |
| --- | --- |
| C=C1C(=O)OC2C1CC/C(C)=C\CCC1(C)OC21 (stereo not given) | > 70 µM (inactive) |
| O=C1C(NS(=O)(=O)c2ccc(Br)s2)=C(N2CCCCC2)C(=O)c2ccccc21 | 23.9 µM |
| COC1=C(NS(=O)(=O)c2cccs2)C(=O)c2ccccc2C1=O | 23.7 µM |
| CCN(CC)CCNC1=C(Nc2ccccc2)C(=O)c2ccccc2C1=O | > 70 µM (inactive) |
| O=C1C(Nc2ccccc2)=C(N2CCCCC2)C(=O)c2ccccc21 | 25.3 µM |
| COC1=C(NS(=O)(=O)c2ccccc2)C(=O)c2ccccc2C1=O | 15.8 µM |
| O=C1C(Nc2ccccc2)=C(N2CCSCC2)C(=O)c2ccccc21 | > 70 µM (inactive) |
| NC1=C(NC(=O)c2ccccc2)C(=O)c2ccccc2C1=O | 12.3 µM |
| NC1=C(NS(=O)(=O)c2cccs2)C(=O)c2ccccc2C1=O | 11.3 µM |
| CN1CCN(C2=C(NS(=O)(=O)c3ccc(Br)s3)C(=O)c3ccccc3C2=O)CC1 | 23.6 µM |
| C=CCNC1=C(Cl)C(=O)c2ccccc2C1=O | 15.4 µM |
| O=C(NC1=C(N2CCSCC2)C(=O)c2ccccc2C1=O)c1ccc(Br)cc1 | > 70 µM (inactive) |
| COC1=C(Nc2ccccc2)C(=O)c2ccccc2C1=O | 3.02 µM |
| O=C1C=C(NS(=O)(=O)c2ccccc2)C(=O)c2ccccc21 | 5.83 µM |
| O=C1C=C(NS(=O)(=O)c2ccc(Br)cc2)C(=O)c2ccccc21 | 10 µM |
| O=C1C(Nc2ccccc2)=C(c2ccccc2)C(=O)c2ccccc21 | 27.3 µM |
| CCN1CCN(C2=C(NC(=O)c3ccc(Br)cc3)C(=O)c3ccccc3C2=O)CC1 | 11 µM |
| O=C(NC1=C(N2CCCCC2)C(=O)c2ccccc2C1=O)c1ccc(Br)cc1 | > 70 µM (inactive) |
| CNC1=CC(=O)c2ccccc2C1=O | > 70 µM (inactive) |
| O=C1C=C(Nc2ccccc2)C(=O)c2ccccc21 | 3.44 µM and 3.95 µM |

| SMILES | AC50 |
| --- | --- |
| CCN1CCN(C2=C(NS(=O)(=O)c3ccc(Br)s3)C(=O)c3ccccc3C2=O)CC1 | > 70 µM (inactive) |
| CCN(CC)CCCNC1=C(Nc2ccccc2)C(=O)c2ccccc2C1=O | 24.4 µM |
| COC1=C(NS(=O)(=O)c2ccc(Br)cc2)C(=O)c2ccccc2C1=O | 11.3 µM |
| Cc1nc2ccccc2n1/N=C/c1ccc([N+](=O)[O-])s1 | > 70 µM (inactive) |
| NC1=CC(=O)c2ccccc2C1=O | 11 µM |
| CC1CCN(CC(CS(=O)(=O)c2ccc([N+](=O)[O-])cc2)N2CCC(C)CC2)CC1 (stereo not given) | > 70 µM (inactive) |
| CC(=O)N(C)C1=C(N2CCCCC2)C(=O)c2ccccc2C1=O | 6.71 µM |
| NC1=C(c2ccc(OC(F)(F)F)cc2)C(=O)c2ccccc2C1=O | > 70 µM (inactive) |
| O=C1C=C(NS(=O)(=O)c2cccs2)C(=O)c2ccccc21 | 9.28 µM |
| O=C1C(NS(=O)(=O)c2ccc(Br)s2)=C(N2CCOCC2)C(=O)c2ccccc21 | 27.6 µM |
| CC(=O)N(C)C1=C(N2CCN(C)CC2)C(=O)c2ccccc2C1=O | 5.48 µM |
| C[C@@H](NC1=C(Nc2ccccc2)C(=O)c2ccccc2C1=O)c1ccccc1 | > 70 µM (inactive) |
| O=C1C(Nc2ccccc2)=C(NS(=O)(=O)c2ccccc2[N+](=O)[O-])C(=O)c2ccccc21 | > 70 µM (inactive) |
| C=CCNC1=C(N(C)C(C)=O)C(=O)c2ccccc2C1=O | 0.843 µM |
| NC1=C(NS(=O)(=O)c2ccccc2)C(=O)c2ccccc2C1=O | 14 µM |
| CN1CCN(C2=C(Nc3ccccc3)C(=O)c3ccccc3C2=O)CC1 | 34.2 µM |
| O=C1C(NS(=O)(=O)c2ccccc2)=C(c2ccccc2)C(=O)c2ccccc21 | > 70 µM (inactive) |
| O=C(NC1=C(N2CCOCC2)C(=O)c2ccccc2C1=O)c1ccc(Br)cc1 | > 70 µM (inactive) |
| CN1CCN(C2=C(NC(=O)c3ccc(Br)cc3)C(=O)c3ccccc3C2=O)CC1 | 8 µM |
| NC1=C(NS(=O)(=O)c2ccc(Br)cc2)C(=O)c2ccccc2C1=O | 28.1 µM |

— PubChem BioAssay AID624366 (Broad Institute, 2012)
